Assay results published in ChEMBL document CHEMBL2034856, “Synthesis and evaluation of 11β-(4-substituted phenyl) estradiol analogs: transition from estrogen receptor agonists to antagonists” (Bioorg Med Chem, 2012).

How the values were obtained:
[1] = target: T1, Estrogen receptor (Homo sapiens) (UniProt P03372); experiment: Mixed agonist and antagonist activity at Estrogen receptor expressed in human Ishikawa cells assessed as induction of alkaline phosphatase after 3 days by spectrophotometry relative to estradiol; type: functional, cell-based; design: scale not given: the % may be the effect or the level left
T1 sequence (whole entry): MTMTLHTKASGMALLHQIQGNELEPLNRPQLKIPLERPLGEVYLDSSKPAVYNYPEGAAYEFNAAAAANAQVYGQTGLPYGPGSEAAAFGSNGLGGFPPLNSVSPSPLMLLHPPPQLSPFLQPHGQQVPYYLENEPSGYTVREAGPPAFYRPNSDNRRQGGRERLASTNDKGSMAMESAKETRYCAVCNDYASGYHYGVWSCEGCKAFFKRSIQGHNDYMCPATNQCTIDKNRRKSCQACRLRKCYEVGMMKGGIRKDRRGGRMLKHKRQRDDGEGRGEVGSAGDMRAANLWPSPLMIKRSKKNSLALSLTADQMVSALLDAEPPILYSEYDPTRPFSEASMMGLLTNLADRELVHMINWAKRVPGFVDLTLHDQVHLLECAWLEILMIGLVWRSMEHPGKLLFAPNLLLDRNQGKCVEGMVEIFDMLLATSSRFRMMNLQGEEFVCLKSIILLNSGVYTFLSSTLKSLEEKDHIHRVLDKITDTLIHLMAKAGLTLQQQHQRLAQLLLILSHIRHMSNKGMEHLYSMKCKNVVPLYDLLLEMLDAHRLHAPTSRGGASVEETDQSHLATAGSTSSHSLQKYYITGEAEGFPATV
Outline: (§1)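 Ishikawa endometrial adenocarcinoma cells were grown in phenol red-free medium with charcoal-stripped bovine serum, with steroids across at least 6 orders of magnitude, for 3 days. Cells were then washed and freeze-thawed, and alkaline phosphatase was read kinetically as p-nitrophenol at 405 nm from 5 mM p-nitrophenyl phosphate at pH 9.8. RSA is the ratio of 1/EC50 versus E2 ×100, from curve fitting. At least 3 experiments were run in duplicate.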

[2] = target: T2, Estrogen receptor (Bos taurus) (UniProt P49884); experiment: Displacement of [3H]estradiol from calf cytosolic ER relative to estradiol
T2 sequence (whole entry): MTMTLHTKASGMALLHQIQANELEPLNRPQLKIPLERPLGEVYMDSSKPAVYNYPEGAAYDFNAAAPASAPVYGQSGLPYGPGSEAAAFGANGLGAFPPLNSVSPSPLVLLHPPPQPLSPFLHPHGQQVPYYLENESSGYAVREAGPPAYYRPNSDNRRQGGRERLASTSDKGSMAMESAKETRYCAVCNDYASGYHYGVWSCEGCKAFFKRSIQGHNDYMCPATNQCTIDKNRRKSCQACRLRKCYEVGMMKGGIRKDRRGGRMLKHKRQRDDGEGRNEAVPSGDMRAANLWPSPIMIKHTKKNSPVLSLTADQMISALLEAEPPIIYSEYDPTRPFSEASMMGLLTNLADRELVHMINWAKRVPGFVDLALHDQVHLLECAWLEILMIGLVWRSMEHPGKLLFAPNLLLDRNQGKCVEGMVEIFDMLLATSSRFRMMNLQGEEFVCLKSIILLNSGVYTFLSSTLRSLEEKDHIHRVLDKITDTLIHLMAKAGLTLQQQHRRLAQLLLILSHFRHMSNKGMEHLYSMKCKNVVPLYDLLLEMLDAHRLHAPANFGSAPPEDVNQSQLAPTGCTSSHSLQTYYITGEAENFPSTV

[3] = target: T1, Estrogen receptor (Homo sapiens); experiment: Agonist activity at Estrogen receptor expressed in human Ishikawa cells assessed as induction of alkaline phosphatase after 3 days by spectrophotometry relative to estradiol; type: functional, cell-based; outline: as §1
[4] = target: Estrogen receptor beta (Homo sapiens) (UniProt Q92731); experiment: Displacement of [3H]estradiol from human ERbeta LBD expressed in Escherichia coli
Estrogen receptor beta (Homo sapiens), sequence (Q92731 whole entry, the tested form may be a part): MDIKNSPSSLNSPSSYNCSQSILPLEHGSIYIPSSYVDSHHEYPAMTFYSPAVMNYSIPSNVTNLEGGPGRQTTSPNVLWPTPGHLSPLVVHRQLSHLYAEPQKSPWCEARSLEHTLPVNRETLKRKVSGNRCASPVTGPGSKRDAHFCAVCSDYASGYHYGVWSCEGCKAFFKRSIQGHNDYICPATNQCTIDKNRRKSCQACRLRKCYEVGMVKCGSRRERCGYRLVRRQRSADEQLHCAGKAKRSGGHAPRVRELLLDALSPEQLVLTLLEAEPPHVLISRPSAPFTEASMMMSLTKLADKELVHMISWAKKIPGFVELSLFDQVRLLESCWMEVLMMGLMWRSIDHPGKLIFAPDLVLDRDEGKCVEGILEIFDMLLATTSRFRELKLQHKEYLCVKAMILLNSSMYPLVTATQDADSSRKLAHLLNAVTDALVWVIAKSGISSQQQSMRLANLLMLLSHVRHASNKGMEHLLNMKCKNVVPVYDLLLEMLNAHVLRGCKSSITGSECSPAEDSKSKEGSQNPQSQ

Estrogen receptor = target: T3, Estrogen receptor (Homo sapiens, UniProt P03372); experiment: Antagonist activity at Estrogen receptor expressed in human Ishikawa cells assessed as inhibition of estradiol-induced increase in alkaline phosphatase after 3 days by spectrophotometry; type: functional, cell-based
T3 sequence (P03372 whole entry): T1 sequence (whole entry)
Outline: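 Ishikawa cells were grown in phenol red-free, charcoal-stripped bovine serum medium. Compounds at 10−6 to 10−12 M were tested against 10−9 M E2 for 3 days. Ki came from curve fitting. At least 3 experiments were run in duplicate.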

SMILES | RSA [3] [%] | RBA [4] [%] | other results
COc1ccc([C@H]2C[C@]3(C)[C@@H](O)CC[C@H]3[C@@H]3CCc4cc(O)ccc4[C@H]32)cc1 | – | – | Activity [1]: 35%
N#CC(=C(c1ccc(O)cc1)c1ccc(O)cc1)c1ccc(O)cc1 | – | – | RBA [2]: 166%
COc1ccc(/C(=C(/C#N)c2ccc(O)cc2)c2ccc(O)cc2)cc1 | – | – | RBA [2]: 17%
C=C[C@H]1C[C@]2(C)[C@@H](O)CC[C@H]2[C@@H]2CCc3cc(O)ccc3[C@H]21 | 70 | – | –
C[C@]12C[C@H](c3ccc(OCCOCCOCCn4cc(CNC5=CC(=O)c6ccccc6C5=O)nn4)cc3)[C@@H]3c4ccc(O)cc4CC[C@H]3[C@@H]1CC[C@@H]2O | – | – | Ki (Estrogen receptor): 1.1 nM
C[C@]12C[C@H](c3ccc(OCCCCCS(=O)(=O)C(F)(F)C(F)(F)F)cc3)[C@@H]3c4ccc(O)cc4CC[C@H]3[C@@H]1CC[C@@H]2O | – | 27 | Ki (Estrogen receptor): 5.3 nM

Further lines, with some results ahead:

RSA [3] [%] | RBA [4] [%] | SMILES | other results
17 | 41 | C[C@]12C[C@H](c3ccc(O)cc3)[C@@H]3c4ccc(O)cc4CC[C@H]3[C@@H]1CC[C@@H]2O | –
– | 17 | CN(C)CCOc1ccc([C@H]2C[C@]3(C)[C@@H](O)CC[C@H]3[C@@H]3CCc4cc(O)ccc4[C@H]32)cc1 | –
76 | – | CO[C@H]1C[C@]2(C)[C@@H](O)CC[C@H]2[C@@H]2CCc3cc(O)ccc3[C@H]21 | –
